Laboratory results reported in ChEMBL document CHEMBL1275595, “Antimicrobial activity of a halocidin-derived peptide resistant to attacks by proteases” (2010).
In brackets after ≈: the same amount, converted by molar mass. Activity calls are given as the source filed them. The calls are words filed in the database; no cut-off is given here. Numbered stars: 1 amine (or outer) side, 2 acyl side, 3 side chain; on linkers, the order of the positions; unused ones are H or OH. Bridge positions count the residues as written; N and C are the ends. Square brackets hold non-standard residues; d marks the D form. Peptide text beside a SMILES is read from it. I, II: the chains in the order shown. Gly(αS-SH) = O=C([C@@H](N[*:1])S[*:3])[*:2]

Key:
Staphylococcus aureus [1] = assay: Antimicrobial activity against methicillin-resistant Staphylococcus aureus CCARM 3696 by radial diffusion assay incubated with chymotrypsin; type: functional, organism-based
Staphylococcus aureus [2] = assay: Antimicrobial activity against methicillin-resistant Staphylococcus aureus CCARM 3696 by radial diffusion assay incubated with trypsin; type: functional, organism-based
Citrobacter freundii = assay: Antimicrobial activity against Citrobacter freundii KCTC 2359 after 18 hrs by broth dilution method; type: functional; conditions: KCTC 2359, 18 h
Summary of the method: (§1)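 Broth microdilution following CLSI recommendations. Bacteria were grown overnight to stationary phase in Mueller-Hinton broth, then diluted in fresh MHB to 2 × 10^5 CFU/ml. Peptide or antibiotic stocks of 640 μg/ml in 0.01% acetic acid were serially 2-fold diluted to 10 μg/ml, and each was added to the bacterial suspension at 11 μl per 100 μl. Plates were incubated 18 h at 37°C. MIC was taken as the lowest concentration giving no visible turbidity, in triplicate.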

Pseudomonas aeruginosa = assay: Antimicrobial activity against multidrug-resistant Pseudomonas aeruginosa CCARM 2161 after 18 hrs by broth dilution method; type: functional; conditions: CCARM 2161, 18 h
Summary of the method: (§2)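 Broth dilution per CLSI. Bacteria were grown overnight to stationary phase in Mueller-Hinton broth and diluted in fresh MHB to 2 × 10^5 CFU/ml. Stocks at 640 μg/ml in 0.01% acetic acid were 2-fold serially diluted to 10 μg/ml, and 11 μl was added to 100 μl of bacteria. After 18 h at 37°C, MIC was the lowest concentration with no visible turbidity. Run in triplicate.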

Escherichia coli = assay: Antimicrobial activity against Escherichia coli KCTC 1039 after 18 hrs by broth dilution method; type: functional; conditions: KCTC 1039, 18 h; summary of the method: as §1
Enterococcus faecium = assay: Antimicrobial activity against vancomycin-resistant Enterococcus faecium CCARM 5028 after 18 hrs by broth dilution method; type: functional; conditions: CCARM 5028, 18 h; summary of the method: as §2
Salmonella enterica = assay: Antimicrobial activity against Salmonella enterica KCTC 2930 after 18 hrs by broth dilution method; type: functional; conditions: KCTC 2930, 18 h; summary of the method: as §1
Klebsiella oxytoca = assay: Antimicrobial activity against Klebsiella oxytoca KCTC 1686 after 18 hrs by broth dilution method; type: functional; conditions: KCTC 1686, 18 h; summary of the method: as §1
Micrococcus luteus = assay: Antimicrobial activity against Micrococcus luteus KCTC 9341 after 18 hrs by broth dilution method; type: functional; conditions: KCTC 9341, 18 h; summary of the method: as §1
Listeria monocytogenes = assay: Antimicrobial activity against Listeria monocytogenes KCTC 19111 after 18 hrs by broth dilution method; type: functional; conditions: KCTC 19111, 18 h; summary of the method: as §1
Bacillus subtilis = assay: Antimicrobial activity against Bacillus subtilis KCTC 2213 after 18 hrs by broth dilution method; type: functional; conditions: KCTC 2213, 18 h; summary of the method: as §1
Staphylococcus aureus [3] = assay: Antimicrobial activity against methicillin-resistant Staphylococcus aureus CCARM 3696 after 18 hrs by broth dilution method; type: functional; conditions: CCARM 3696, 18 h; summary of the method: as §2

CC(C)C[C@H](NC(=O)CNC(=O)[C@H](Cc1cnc[nH]1)NC(=O)[C@@H](N)Cc1cnc[nH]1)C(=O)N[C@@H](CC(N)=O)C(=O)N[C@@H](CSSC[C@H](NC(=O)[C@H](CC(N)=O)NC(=O)[C@H](CC(C)C)NC(=O)CNC(=O)[C@H](Cc1cnc[nH]1)NC(=O)[C@@H](N)Cc1cnc[nH]1)C(=O)N[C@@H](C)C(=O)N[C@@H](CCCCN)C(=O)NCC(=O)N[C@H](C(=O)N[C@@H](CC(C)C)C(=O)N[C@@H](C)C(N)=O)C(C)C)C(=O)N[C@@H](C)C(=O)N[C@@H](CCCCN)C(=O)NCC(=O)N[C@H](C(=O)N[C@@H](CC(C)C)C(=O)N[C@@H](C)C(N)=O)C(C)C (I: H-HHGLNCAKGVLA-NH2 / II: H-HHGLNCAKGVLA-NH2; disulfide I:6-II:6) was tested, and the Activity (Staphylococcus aureus [1]) was “Active”.
With CC(C)C[C@H](NC(=O)CNC(=O)[C@H](Cc1cnc[nH]1)NC(=O)[C@H](Cc1cnc[nH]1)NC(=O)[C@H](CC(C)C)NC(=O)[C@H](CC(C)C)NC(=O)[C@H](C)NC(=O)[C@H](CC(N)=O)NC(=O)[C@H](CC(C)C)NC(=O)[C@H](Cc1c[nH]c2ccccc12)NC(=O)[C@@H](N)CCCCN)C(=O)N[C@@H](CC(N)=O)C(=O)N[C@@H](CSS[C@H](NC(=O)[C@H](CC(N)=O)NC(=O)[C@H](CC(C)C)NC(=O)CNC(=O)[C@H](Cc1cnc[nH]1)NC(=O)[C@H](Cc1cnc[nH]1)NC(=O)[C@H](CC(C)C)NC(=O)[C@H](CC(C)C)NC(=O)[C@H](C)NC(=O)[C@H](CC(N)=O)NC(=O)[C@H](CC(C)C)NC(=O)[C@@H](N)Cc1c[nH]c2ccccc12)C(=O)N[C@@H](C)C(=O)N[C@@H](CCCCN)C(=O)O)C(=O)N[C@@H](C)C(=O)N[C@@H](CCCCN)C(=O)O (I: H-KWLNALLHHGLNCAK-OH / II: H-WLNALLHHGLN[Gly(αS-SH)]AK-OH; disulfide I:13-II:12) the Activity (Staphylococcus aureus [2]) was “Active”.
In the case of CC(C)C[C@H](NC(=O)CNC(=O)[C@H](Cc1cnc[nH]1)NC(=O)[C@H](Cc1cnc[nH]1)NC(=O)[C@H](CC(C)C)NC(=O)[C@H](CC(C)C)NC(=O)[C@H](C)NC(=O)[C@H](CC(N)=O)NC(=O)[C@H](CC(C)C)NC(=O)[C@H](Cc1c[nH]c2ccccc12)NC(=O)[C@@H](N)CCCCN)C(=O)N[C@@H](CC(N)=O)C(=O)N[C@@H](CSSC[C@H](NC(=O)[C@H](CC(N)=O)NC(=O)[C@H](CC(C)C)NC(=O)CNC(=O)[C@H](Cc1cnc[nH]1)NC(=O)[C@H](Cc1cnc[nH]1)NC(=O)[C@H](CC(C)C)NC(=O)[C@H](CC(C)C)NC(=O)[C@H](C)NC(=O)[C@H](CC(N)=O)NC(=O)[C@H](CC(C)C)NC(=O)[C@H](Cc1c[nH]c2ccccc12)NC(=O)[C@@H](N)CCCCN)C(=O)N[C@@H](C)C(=O)N[C@@H](CCCCN)C(=O)O)C(=O)N[C@@H](C)C(=O)N[C@@H](CCCCN)C(=O)O (I: H-KWLNALLHHGLNCAK-OH / II: H-KWLNALLHHGLNCAK-OH; disulfide I:13-II:13), the Activity (Staphylococcus aureus [2]) is reported as “Active”.
With CC(C)C[C@H](NC(=O)[C@H](CC(C)C)NC(=O)[C@H](C)NC(=O)[C@H](CC(N)=O)NC(=O)[C@H](CC(C)C)NC(=O)[C@H](Cc1c[nH]c2ccccc12)NC(=O)[C@@H](N)CCCCN)C(=O)O (H-KWLNALL-OH) the Activity (Staphylococcus aureus [1]) was “inactive”.
With CC(C)(O/N=C(\C(=O)N[C@@H]1C(=O)N2C(C(=O)[O-])=C(C[n+]3ccccc3)CS[C@H]12)c1csc(N)n1)C(=O)O [CEFTAZIDIME] the MIC (Citrobacter freundii) was 8 µg/mL (≈ 14.6 µM), the MIC (Pseudomonas aeruginosa) was 4 µg/mL (≈ 7.32 µM) and the MIC (Escherichia coli) was < 1 µg/mL. For the same compound, the MIC (Enterococcus faecium) was > 64 µg/mL, the MIC (Salmonella enterica) was > 64 µg/mL and the MIC (Klebsiella oxytoca) was < 1 µg/mL. For the same compound, the MIC (Micrococcus luteus) was > 64 µg/mL, the MIC (Listeria monocytogenes) was < 1 µg/mL and the MIC (Bacillus subtilis) was 4 µg/mL (≈ 7.32 µM). For the same compound, the MIC (Staphylococcus aureus [3]) was > 64 µg/mL.
